Assay results reported in ChEMBL document CHEMBL2010758, “Antidotes to anthrax lethal factor intoxication. Part 3: Evaluation of core structures and further modifications to the C2-side chain” (Bioorg Med Chem Lett, 2012).
Calls of active or inactive are those of the source. The rule behind the calls is not given here.

What was measured:
[1] = test system: Rattus norvegicus; assay: Inhibition of Anthrax LT-induced toxicity in Fischer 344 rat assessed as increase in survival at 5 mg/kg, iv administered 20 to 30 mins after LT challenge; assay type: functional, organism-based; parameters: dose 5 mg/kg
[2] = target: Cytochrome P450 2D6 (Homo sapiens, UniProt P10635); assay: Inhibition of CYP2D6; assay type: ADME
Chain of Cytochrome P450 2D6 (P10635 whole entry): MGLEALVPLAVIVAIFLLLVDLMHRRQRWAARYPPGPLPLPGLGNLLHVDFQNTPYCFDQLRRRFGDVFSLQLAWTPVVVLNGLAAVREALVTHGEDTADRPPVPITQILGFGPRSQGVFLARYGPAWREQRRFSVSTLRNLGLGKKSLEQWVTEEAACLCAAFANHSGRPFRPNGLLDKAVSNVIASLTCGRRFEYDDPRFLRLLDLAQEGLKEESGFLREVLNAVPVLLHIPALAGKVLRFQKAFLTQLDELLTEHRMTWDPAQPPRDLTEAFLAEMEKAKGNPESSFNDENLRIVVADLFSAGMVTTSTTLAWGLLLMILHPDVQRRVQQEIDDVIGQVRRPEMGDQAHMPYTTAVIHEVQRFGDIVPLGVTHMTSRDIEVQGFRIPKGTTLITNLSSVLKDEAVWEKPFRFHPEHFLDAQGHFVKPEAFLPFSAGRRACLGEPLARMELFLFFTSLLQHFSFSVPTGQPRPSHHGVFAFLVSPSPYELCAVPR

[3] = test system: RAW264.7; assay: Cytotoxicity against mouse RAW264.7 cells by MTT assay; assay type: cell-based
[4] = target: Macrophage metalloelastase (Homo sapiens, UniProt P39900); assay: Inhibition of MMP-12 using OmniMMP as substrate
Chain of Macrophage metalloelastase (P39900 whole entry): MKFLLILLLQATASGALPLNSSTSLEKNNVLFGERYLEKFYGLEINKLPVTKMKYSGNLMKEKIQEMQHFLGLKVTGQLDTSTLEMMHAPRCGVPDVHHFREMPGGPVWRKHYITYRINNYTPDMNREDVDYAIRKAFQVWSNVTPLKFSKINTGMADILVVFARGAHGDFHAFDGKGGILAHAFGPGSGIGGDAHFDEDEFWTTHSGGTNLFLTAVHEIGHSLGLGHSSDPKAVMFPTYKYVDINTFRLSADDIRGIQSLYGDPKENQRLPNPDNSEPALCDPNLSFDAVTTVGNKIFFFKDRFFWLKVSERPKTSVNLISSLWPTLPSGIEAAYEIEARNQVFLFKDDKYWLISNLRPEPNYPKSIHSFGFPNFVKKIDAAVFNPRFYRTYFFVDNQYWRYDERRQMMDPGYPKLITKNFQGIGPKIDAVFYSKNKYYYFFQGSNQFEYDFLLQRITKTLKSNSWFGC

[5] = target: Voltage-gated inwardly rectifying potassium channel KCNH2 (Homo sapiens, UniProt Q12809); assay: Inhibition of human ERG by fluorescence polarization assay
Chain of Voltage-gated inwardly rectifying potassium channel KCNH2 (Q12809 whole entry): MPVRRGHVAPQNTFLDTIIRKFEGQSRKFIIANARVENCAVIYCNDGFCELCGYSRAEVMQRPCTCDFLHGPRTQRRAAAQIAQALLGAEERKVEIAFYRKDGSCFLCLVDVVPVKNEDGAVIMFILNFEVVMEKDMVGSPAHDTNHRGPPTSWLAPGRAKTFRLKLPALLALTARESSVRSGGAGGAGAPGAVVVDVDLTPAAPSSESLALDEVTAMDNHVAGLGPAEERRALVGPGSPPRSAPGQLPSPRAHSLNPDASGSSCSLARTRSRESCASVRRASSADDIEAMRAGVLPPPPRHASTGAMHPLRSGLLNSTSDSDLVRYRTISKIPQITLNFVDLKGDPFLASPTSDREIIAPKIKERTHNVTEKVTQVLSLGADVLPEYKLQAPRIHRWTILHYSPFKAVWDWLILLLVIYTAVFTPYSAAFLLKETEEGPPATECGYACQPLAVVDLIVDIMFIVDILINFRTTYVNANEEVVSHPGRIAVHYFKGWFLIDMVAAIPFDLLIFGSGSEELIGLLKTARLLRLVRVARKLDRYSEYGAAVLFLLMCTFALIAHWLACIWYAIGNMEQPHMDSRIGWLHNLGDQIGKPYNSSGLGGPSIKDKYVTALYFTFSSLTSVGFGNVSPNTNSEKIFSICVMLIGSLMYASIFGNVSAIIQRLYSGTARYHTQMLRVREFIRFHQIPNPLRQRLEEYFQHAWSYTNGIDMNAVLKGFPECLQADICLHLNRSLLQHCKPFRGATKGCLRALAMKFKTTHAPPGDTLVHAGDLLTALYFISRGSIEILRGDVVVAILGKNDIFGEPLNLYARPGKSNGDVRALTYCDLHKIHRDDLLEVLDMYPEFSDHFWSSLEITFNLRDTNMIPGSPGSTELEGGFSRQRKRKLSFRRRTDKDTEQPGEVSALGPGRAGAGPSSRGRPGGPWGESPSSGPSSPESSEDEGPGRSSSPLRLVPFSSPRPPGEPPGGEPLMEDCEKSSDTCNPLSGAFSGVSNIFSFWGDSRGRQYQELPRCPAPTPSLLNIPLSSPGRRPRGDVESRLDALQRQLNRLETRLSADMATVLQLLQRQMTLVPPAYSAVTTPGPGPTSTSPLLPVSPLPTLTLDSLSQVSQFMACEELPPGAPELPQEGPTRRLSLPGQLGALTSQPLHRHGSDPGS

[6] = Stability in rat liver microsomes assessed as compound remaining at 30 mins; assay type: ADME, Microsome; settings: read-out: Stability
Method in brief: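 Compound incubated with rat liver microsomes for 30 min. Result given as percent of parent compound remaining at t = 30 min.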

[7] = Stability of the compound in presence of UGT; assay type: ADME
Method in brief: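 UGT (glucuronidation) stability assay, incubated for 30 min. Result given as percent of compound remaining at t = 30 min.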

[8] = test system: Rattus norvegicus; assay: Inhibition of Anthrax LT-induced toxicity in Fischer 344 rat assessed as increase in survival at 2.5 mg/kg, iv administered 20 to 30 mins after LT challenge; assay type: functional, organism-based; parameters: dose 2.5 mg/kg
[9] = test system: Rattus norvegicus; assay: Inhibition of Anthrax LT-induced toxicity in Fischer 344 rat assessed as increase in survival at 1.25 mg/kg, iv administered 20 to 30 mins after LT challenge; assay type: functional, organism-based; parameters: dose 1.25 mg/kg
[10] = target: T1, Interstitial collagenase (Homo sapiens, UniProt P03956); assay: Inhibition of MMP-1 using OmniMMP as substrate
T1 sequence (P03956 whole entry): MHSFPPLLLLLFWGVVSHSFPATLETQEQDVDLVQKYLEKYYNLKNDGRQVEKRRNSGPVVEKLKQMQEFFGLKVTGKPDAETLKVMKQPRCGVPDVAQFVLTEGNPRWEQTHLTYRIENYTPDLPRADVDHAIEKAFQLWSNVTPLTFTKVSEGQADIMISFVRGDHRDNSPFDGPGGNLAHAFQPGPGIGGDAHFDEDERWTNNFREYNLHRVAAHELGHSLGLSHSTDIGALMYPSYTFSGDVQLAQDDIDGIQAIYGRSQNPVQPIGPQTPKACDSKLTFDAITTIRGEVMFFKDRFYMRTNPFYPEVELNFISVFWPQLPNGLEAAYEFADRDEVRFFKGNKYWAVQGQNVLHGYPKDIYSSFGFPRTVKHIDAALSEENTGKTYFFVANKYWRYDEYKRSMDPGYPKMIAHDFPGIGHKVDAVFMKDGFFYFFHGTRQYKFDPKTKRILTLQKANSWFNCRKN

[11] = target: Matrix metalloproteinase-9 (Homo sapiens, UniProt P14780); assay: Inhibition of MMP-9 using OmniMMP as substrate
Chain of Matrix metalloproteinase-9 (P14780 whole entry): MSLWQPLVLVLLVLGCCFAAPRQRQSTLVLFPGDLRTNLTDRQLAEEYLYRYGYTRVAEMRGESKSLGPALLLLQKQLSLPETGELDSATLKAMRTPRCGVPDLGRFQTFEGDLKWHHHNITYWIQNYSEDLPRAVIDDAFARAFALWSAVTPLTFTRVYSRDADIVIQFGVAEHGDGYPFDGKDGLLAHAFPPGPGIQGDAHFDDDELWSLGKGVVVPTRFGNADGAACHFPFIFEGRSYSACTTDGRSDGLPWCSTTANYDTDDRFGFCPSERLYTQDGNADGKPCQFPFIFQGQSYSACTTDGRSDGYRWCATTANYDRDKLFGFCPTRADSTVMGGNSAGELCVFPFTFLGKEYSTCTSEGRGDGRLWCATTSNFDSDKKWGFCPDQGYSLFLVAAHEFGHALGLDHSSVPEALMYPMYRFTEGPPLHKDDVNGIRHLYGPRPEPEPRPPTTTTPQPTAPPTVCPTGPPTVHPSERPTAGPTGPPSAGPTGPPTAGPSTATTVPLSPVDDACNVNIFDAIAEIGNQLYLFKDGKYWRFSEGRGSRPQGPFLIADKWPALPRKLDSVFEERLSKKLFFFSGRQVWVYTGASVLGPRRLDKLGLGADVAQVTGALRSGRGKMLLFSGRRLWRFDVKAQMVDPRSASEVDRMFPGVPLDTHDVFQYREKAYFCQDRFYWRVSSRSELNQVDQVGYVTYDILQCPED

[12] = Lipophilicity, Log D of the compound; assay type: physicochemical; settings: octanol/water
[13] = target: Matrix metalloproteinase-14 (Homo sapiens, UniProt P50281); assay: Inhibition of MMP-14 using OmniMMP as substrate
[14] = target: Stromelysin-1 (Homo sapiens, UniProt P08254); assay: Inhibition of MMP-3 using OmniMMP as substrate
Chain of Stromelysin-1 (P08254 whole entry): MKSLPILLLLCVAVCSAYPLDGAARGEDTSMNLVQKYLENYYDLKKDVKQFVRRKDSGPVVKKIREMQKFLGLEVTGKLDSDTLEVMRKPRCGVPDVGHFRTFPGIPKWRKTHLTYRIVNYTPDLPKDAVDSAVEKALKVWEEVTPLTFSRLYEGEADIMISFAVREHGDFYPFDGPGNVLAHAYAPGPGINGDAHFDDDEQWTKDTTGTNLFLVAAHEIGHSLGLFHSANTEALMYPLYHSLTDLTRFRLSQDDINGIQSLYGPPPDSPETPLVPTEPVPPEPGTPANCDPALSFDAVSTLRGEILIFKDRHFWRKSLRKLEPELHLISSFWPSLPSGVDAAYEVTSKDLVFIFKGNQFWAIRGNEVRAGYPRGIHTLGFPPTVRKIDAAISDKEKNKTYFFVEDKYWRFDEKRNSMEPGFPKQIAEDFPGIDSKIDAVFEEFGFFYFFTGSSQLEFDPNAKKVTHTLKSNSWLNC

[15] = test system: Plasma; assay: Stability in plasma assessed as compound remaining at 3 hrs; assay type: ADME, cell-free
Method in brief: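 Compound incubated in plasma. Result given as percent of compound remaining at 3 hours.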

[16] = target: T2, Lethal factor (Bacillus anthracis, UniProt P15917); assay: Inhibition of N-terminal 6-histine tagged Bacillus anthracis LF 263-C terminal catalytic domain using MCA-KKVYPYPME-Dap(Dnp)-NH2 as substrate after 4 hrs by FRET analysis
T2 sequence (P15917 whole entry): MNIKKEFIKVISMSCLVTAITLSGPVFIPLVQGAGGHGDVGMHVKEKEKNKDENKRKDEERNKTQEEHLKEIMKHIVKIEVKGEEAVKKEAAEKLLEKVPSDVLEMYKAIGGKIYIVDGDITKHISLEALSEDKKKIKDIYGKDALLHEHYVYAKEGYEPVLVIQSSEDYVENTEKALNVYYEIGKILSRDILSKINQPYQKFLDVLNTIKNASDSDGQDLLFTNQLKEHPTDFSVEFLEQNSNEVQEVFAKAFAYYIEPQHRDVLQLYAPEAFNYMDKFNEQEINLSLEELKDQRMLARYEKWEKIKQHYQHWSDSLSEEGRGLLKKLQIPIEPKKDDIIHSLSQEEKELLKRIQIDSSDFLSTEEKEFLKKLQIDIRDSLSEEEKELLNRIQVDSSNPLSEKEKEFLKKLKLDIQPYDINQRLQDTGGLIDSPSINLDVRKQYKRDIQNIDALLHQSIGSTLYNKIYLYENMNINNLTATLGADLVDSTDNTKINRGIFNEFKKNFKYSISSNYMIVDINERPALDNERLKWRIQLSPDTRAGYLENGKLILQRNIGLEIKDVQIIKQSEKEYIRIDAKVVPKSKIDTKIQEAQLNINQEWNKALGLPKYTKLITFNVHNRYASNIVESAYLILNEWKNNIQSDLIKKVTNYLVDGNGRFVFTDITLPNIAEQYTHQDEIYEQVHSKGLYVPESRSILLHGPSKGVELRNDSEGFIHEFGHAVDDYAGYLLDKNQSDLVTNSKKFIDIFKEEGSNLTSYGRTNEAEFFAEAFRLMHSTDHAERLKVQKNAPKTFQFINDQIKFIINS

[17] = test system: Oryctolagus cuniculus; assay: Tmax in NZW rabbit at 10 mg/kg, sc; assay type: ADME, organism-based; parameters: dose 10 mg/kg, route subcutaneous; settings: in vivo
Method in brief: (§1)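 Single subcutaneous dose of 10 mg/kg given to NZW rabbits in DMSO:PEG400:pH 6 citrate buffer (2:10:88). Plasma drug levels were followed over time, including a 12 h sample. Tmax, Cmax, terminal (β) half-life and AUC to infinity were derived from the plasma concentration–time profile.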

[18] = test system: Oryctolagus cuniculus; assay: AUC (infinity) in NZW rabbit at 10 mg/kg, sc; assay type: ADME, organism-based, Plasma; parameters: time infinity, dose 10 mg/kg, route subcutaneous; settings: in vivo; method in brief: as §1
[19] = test system: Oryctolagus cuniculus; assay: Cmax in NZW rabbit at 10 mg/kg, sc; assay type: ADME, organism-based; parameters: dose 10 mg/kg, route subcutaneous; settings: in vivo; method in brief: as §1
[20] = test system: Oryctolagus cuniculus; assay: Terminal half life in NZW rabbit at 10 mg/kg, sc; assay type: ADME, organism-based; parameters: dose 10 mg/kg, route subcutaneous; settings: in vivo; method in brief: as §1
[21] = Plasma concentration in NZW rabbit at 10 mg/kg, sc at 12 hrs; assay type: ADME, organism-based, Oryctolagus cuniculus; parameters: dose 10 mg/kg, route subcutaneous; method in brief: as §1

## CCC(NCCCC[C@@H](Nc1cc(C)c(F)c(C)c1)C(=O)NO)c1ccc(F)cc1 (mixture of isomers)
[1]
  Survival increase (active/not active): Active
[2]
  IC50: 0.24 µM
[3]
  CC50: 32 µM
[4]
  Ki: > 50 µM
[5]
  IC50: 0.95 µM
[6]
  remaining at 0.5 h: 75%
[7]
  Stability: 74%
[8]
  inhibition: Active
[9]
  inhibition: inactive
[10]
  Ki: > 50 µM
[11]
  Ki: > 50 µM
[12]
  logD: 3.3
[13]
  Ki: > 50 µM
[14]
  Ki: > 50 µM
[15]
  Stability: 84%
[16]
  Ki: 0.17 nM

## CO[C@H](C[C@H](CCCCNCc1ccc(F)cc1)C(=O)NO)c1ccc(F)cc1
[1]
  Survival increase (active/not active): Active
[3]
  CC50: 55 µM
[4]
  Ki: 2.3 µM
[6]
  remaining at 0.5 h: 91%
[7]
  Stability: 99%
[10]
  Ki: 33 µM
[11]
  Ki: 21 µM
[12]
  logD: 2.4
[13]
  Ki: > 50 µM
[14]
  Ki: > 50 µM

## Cc1cc(C[C@H](CCCCNCc2ccc(F)cc2)C(=O)NO)cc(C)c1F
[1]
  Survival increase (active/not active): Active
[2]
  IC50: 0.02 µM
[3]
  CC50: 16 µM
[4]
  Ki: > 50 µM
[5]
  IC50: 4.65 µM
[6]
  remaining at 0.5 h: 18%
[7]
  Stability: 79%
[8]
  inhibition: Active
[10]
  Ki: > 50 µM
[11]
  Ki: > 50 µM
[12]
  logD: 2.2
[13]
  Ki: > 50 µM
[14]
  Ki: > 50 µM
[15]
  Stability: 100%

## CCC(NCCCC[C@@H](Cc1cc(C)c(F)c(C)c1)C(=O)NO)c1ccc(F)cc1 (mixture of isomers)
[1]
  Survival increase (active/not active): Active
[2]
  IC50: 0.08 µM
[3]
  CC50: 15 µM
[4]
  Ki: > 50 µM
[6]
  remaining at 0.5 h: 55%
[7]
  Stability: 100%
[8]
  inhibition: Active
[9]
  inhibition: Active
[10]
  Ki: > 50 µM
[11]
  Ki: > 50 µM
[12]
  logD: 2.9
[13]
  Ki: > 50 µM
[14]
  Ki: > 50 µM
[15]
  Stability: 95%
[16]
  Ki: 0.31 nM

## CC[C@@H](NCCCC[C@@H](Cc1cc(C)c(F)c(C)c1)C(=O)NO)c1ccc(F)cc1
[16]
  Ki: 0.04 nM

## CCC(NCCCC[C@@H](C[C@@H](OC)c1ccc(F)cc1)C(=O)NO)c1ccc(F)cc1 (mixture of isomers)
[1]
  Survival increase (active/not active): Active
[2]
  IC50: 0.16 µM
[17]
  Tmax: 0.3 h
[3]
  CC50: 35 µM
[18]
  AUC: 2637.6 ng·h/mL
[4]
  Ki: 12 µM
[19]
  Cmax: 1300 nM
[6]
  remaining at 0.5 h: 75%
[7]
  Stability: 100%
[20]
  beta t1/2: 5.3 h
[8]
  inhibition: Active
[10]
  Ki: 47 µM
[21]
  concentration at 12 h: 79 nM
[11]
  Ki: 11 µM
[12]
  logD: 2.9
[13]
  Ki: > 50 µM
[14]
  Ki: 31 µM
[15]
  Stability: 94%
[16]
  Ki: 0.27 nM

## Cc1cc(C[C@H](CCCCN[C@@H](CC(C)C)c2ccc(F)cc2)C(=O)NO)cc(C)c1F
[16]
  Ki: 1.3 nM

## Cc1cc(C[C@H](CCCCN[C@H](CC(C)C)c2ccc(F)cc2)C(=O)NO)cc(C)c1F
[16]
  Ki: 0.23 nM

## CC[C@H](NCCCC[C@@H](Cc1cc(C)c(F)c(C)c1)C(=O)NO)c1ccc(F)cc1
[16]
  Ki: 0.11 nM

## Cc1cc(C[C@H](CCCCN[C@H](C)c2ccc(F)cc2)C(=O)NO)cc(C)c1F
[16]
  Ki: 0.3 nM

## Cc1cc(C[C@H](CCCCN[C@@H](Cc2ccccc2)c2ccc(F)cc2)C(=O)NO)cc(C)c1F
[16]
  Ki: 2 nM

## Cc1cc(C[C@H](CCCCN[C@@H](C)c2ccc(F)cc2)C(=O)NO)cc(C)c1F
[16]
  Ki: 0.49 nM

## Cc1cc(N[C@H](CCCCNCc2ccc(F)cc2)C(=O)NO)cc(C)c1F
[1]
  Survival increase (active/not active): Active
[2]
  IC50: 1.35 µM
[3]
  CC50: 61 µM
[4]
  Ki: > 50 µM
[5]
  IC50: 1.23 µM
[6]
  remaining at 0.5 h: 60%
[7]
  Stability: 38%
[8]
  inhibition: Active
[10]
  Ki: > 50 µM
[11]
  Ki: > 50 µM
[12]
  logD: 2.3
[13]
  Ki: > 50 µM
[14]
  Ki: > 50 µM
[15]
  Stability: 90%

## Cc1cc(O[C@H](CCCCNCc2ccc(F)cc2)C(=O)NO)cc(C)c1F
[1]
  Survival increase (active/not active): inactive
[2]
  IC50: 0.23 µM
[3]
  CC50: 26 µM
[4]
  Ki: > 50 µM
[5]
  IC50: 0.79 µM
[6]
  remaining at 0.5 h: 3%
[7]
  Stability: 76%
[10]
  Ki: > 50 µM
[11]
  Ki: > 50 µM
[12]
  logD: 3.1
[13]
  Ki: > 50 µM
[14]
  Ki: > 50 µM
[15]
  Stability: 61%

## Cc1cc(C[C@H](CCCCN[C@H](Cc2ccccc2)c2ccc(F)cc2)C(=O)NO)cc(C)c1F
[16]
  Ki: 0.6 nM

## CCC(NCCCC[C@@H](Oc1cc(C)c(F)c(C)c1)C(=O)NO)c1ccc(F)cc1 (mixture of isomers)
[1]
  Survival increase (active/not active): Active
[3]
  CC50: 21 µM
[4]
  Ki: > 50 µM
[6]
  remaining at 0.5 h: 7%
[7]
  Stability: 75%
[10]
  Ki: > 50 µM
[11]
  Ki: > 50 µM
[12]
  logD: 3.3
[13]
  Ki: > 50 µM
[14]
  Ki: > 50 µM
[15]
  Stability: 38%
[16]
  Ki: 1 nM
